Compounds with a hit are over-represented: about 9.8% of the library has one in this group of screens.
WT yeast gro inh – growth inhibition of WT yeast, mitochondrial fusion screen; inhibition, % at 10 µM; mitochondrial fusion phenotypic screen, WT strain; 190,000 compounds, 2.1% hits; in the data active = inhibition above about 58%; tested in S. cerevisiae
Lmaj promast – inhibitors of Leishmania major promastigote growth | 200,000 compounds, 9% hits | Leishmania major promastigotes, resazurin fluorescence viability | AID 1063 | inhibition, % at 10 µM; in the data active = inhibition above about 50%;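 note: promastigotes grown with compound for 44 hours at 28 °C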
PMI activator – activators of human phosphomannose isomerase. P34949. purified human PMI, coupled resazurin fluorescence, 20 min; hits give high values; 1 = vehicle control, 0 substrate-free wells. activation factor at 20 µM. 190,000 compounds, 0.005% hits. AID 1214;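 active = activation factor of 2 or more at 20 µM, relative to plate controls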
m-calpain inh – blocks pig calpain II enzyme activity. 220,000 compounds, 0.37% hits. purified calpain II, fluorogenic peptide substrate, 30 min. AID 1236. inhibition, % at 16 µM;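 active = inhibition above about 50%, limit read from the data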
Rad51 HR inh – blocks human Rad51 in homologous recombination. 200,000 compounds, 0.085% hits. inhibition, % at 10 µM. Q06609. hRad51 DNA strand exchange, fluorescence dequenching;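 active = inhibition above 40% at the single screening dose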;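 note: 0% = DMSO control wells and 100% = blanks with heterologous ssDNA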
Target sequence (Q06609 whole entry, looked up): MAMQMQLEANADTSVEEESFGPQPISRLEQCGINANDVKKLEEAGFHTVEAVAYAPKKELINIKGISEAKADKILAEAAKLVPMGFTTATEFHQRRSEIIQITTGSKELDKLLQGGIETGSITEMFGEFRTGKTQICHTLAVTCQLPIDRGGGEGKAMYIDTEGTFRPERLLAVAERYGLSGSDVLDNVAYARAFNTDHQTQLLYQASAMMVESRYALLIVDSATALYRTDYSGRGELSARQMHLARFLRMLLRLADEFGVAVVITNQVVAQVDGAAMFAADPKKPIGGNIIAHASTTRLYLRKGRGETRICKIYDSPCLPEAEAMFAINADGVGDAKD
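material = hRad51 filaments on single-stranded DNA | reagent = Donor/quencher-labelled 47-bp dsDNA substrate | compound = 10 µM final, single point | schedule = strand-exchange reaction 15 min at room temperature | measured by = fluorescein emission 520 nm, excitation 485 nm | read-out basis = % inhibition versus plate control and blank means | benchmarks = plate controls and plate blanks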
PMI act satM6P – increases human PMI activity with near-saturating mannose 6-phosphate; P34949; coupled PMI enzyme assay, resazurin fluorescence, 20 min; hits give high values; 1 = untreated enzyme, 0 = substrate-free blank; activation factor at 20 µM; 190,000 compounds, 0.34% hits;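 active = activation factor of 2 or more at 20 µM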
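assay system = human phosphomannose isomerase with PGI, G6PDH, diaphorase coupling enzymes | quantity = 15 ng/mL PMI | incubation = enzyme reaction with compound 20 min at room temperature | medium = HEPES pH 7.4 buffer with MgCl2 and Tween-20 | compound dosing = one concentration, 20 µM, in 1% DMSO | measured by = Diaphorase-driven resazurin-to-resorufin fluorescence, excitation 544, emission 590 nm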
L major 1uM – inhibitors of Leishmania major promastigote growth, repeat at 1 uM | shares compounds with Lmaj promast | L. major promastigote growth, resazurin fluorescence, 48 h | inhibition, % at 1 µM | 1,100 compounds, 13% hits;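 active = inhibition above about 50% in both repeat tests, limit read from the data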
Starred values were filed as active, the others as inactive; . = no result shown.

SMILES | WT yeast gro inh | Lmaj promast | PMI activator | m-calpain inh | Rad51 HR inh | PMI act satM6P | L major 1uM
CCOC(=O)/C(C#N)=C/c1c(Oc2cccc(C)c2)nc2c(C)cccn2c1=O | 1 | 1 | 1 | 6 | -11 | 1.1 | .
Cc1ccc(C(=O)NC(=C(Cl)Cl)S(=O)(=O)c2ccccc2)cc1 | -18 | 72* | 1 | 10 | -3 | 1 | -7
CCOC(=O)C1=C(c2ccccc2)O/C(=C(/C#N)C(F)(F)F)S1 | 21 | 74* | 1 | -50 | 1 | 1.1 | 9
CN(C)CCCN1c2ccccc2CCc2ccc(Cl)cc21 | 62* | 99* | 1.1 | 16 | -9 | 0.9 | 20
COc1cc(OC)cc(C(=O)NCC(=O)OCC(=O)C(C)(C)C)c1 | 5 | -5 | 1 | -1 | . | 1 | .
O=c1[nH]ncc(NCc2ccc(Cl)cc2)c1Cl | -2 | -3 | 0.9 | -5 | 6 | 0.9 | .
COc1ccc(NC2c3ccccc3C(=O)N2c2ccccn2)cc1 (stereo not drawn) | . | . | . | 1 | 20 | . | .
CC1N(C)c2cc(NC(=O)c3ccco3)ccc2C1(C)C (stereo not drawn) | 68 | 22 | 0.8 | -5 | -4 | 0.6 | .
COC(=O)C1CSC(c2ccc(Cl)cc2)N1C(=O)c1ccccc1 (stereo not drawn) | 50 | 4 | 0.8 | -4 | 9 | 0.8 | .
COCCOc1cc2ncnc(N3CCC(C(=O)O)CC3)c2cc1OCCOC | . | . | . | 3 | 19 | . | .
COC(=O)NC(C)N1C(=O)C2C3C=CC(C3)C2C1=O (stereo not drawn) | 12 | -5 | 1 | 26 | 5 | 1 | .
CC1=NN(C(=O)CCc2ccc3c(c2)OCO3)C(O)(C(F)(F)F)C1 (stereo not drawn) | 2 | -5 | 0.9 | -10 | -68 | 0.9 | .
O=c1[nH][nH]cc1C=Nc1ccccc1O | 7 | 98* | 0.9 | 20 | -2 | 1 | -4
O=C(NCc1ccco1)c1cccc(NS(=O)(=O)c2cccc(F)c2)c1 | -5 | 58* | 1 | -5 | 3 | 1 | -13
CCCCCCC1CC(CSC(=N)N)OC1=O (stereo not drawn) | -10 | 100* | 1 | 16 | 3 | 1 | 3
c1ccc2c(NC3CCCC3)nnc(NC3CCCC3)c2c1 | 12 | 97* | 1 | -107 | 6 | 0.9 | 12
Cc1cc(C)nc(/N=c2/ssnc2Cl)c1 | 63* | 99* | 0.4 | -225 | -6 | 0.4 | 94*
COc1cc2c(cc1NC(=S)NC(=O)c1c(OC)cccc1OC)oc1ccccc12 | 3 | 88* | 0.9 | -5 | 0 | 0.9 | 46
Cc1ccc(-c2cc(-c3n[nH]c(=S)o3)c3ccccc3n2)cc1 | 28 | 56* | 1.5 | -47 | -2 | 2.2* | -10
COc1ccc(CC2NCCC3(O)CCCCC23)cc1 (stereo not drawn) | -9 | 68* | 1.1 | 8 | 2 | 1 | -7
Cc1onc(-c2ccccc2)c1CNC(=O)C1COc2ccccc2O1 (stereo not drawn) | . | . | . | 18 | -4 | . | .
Cn1cc(CN2CCC(CO)CC2)c(-c2ccc(Oc3ccccc3)cc2)n1 | -3 | 97* | 1 | -1 | 10 | 1 | 75*
N#CC(c1cccc(Cl)c1)c1ccc2c(C(F)(F)F)cc(C(F)(F)F)nc2n1 (stereo not drawn) | 81* | 100* | 0.8 | 63* | -9 | 0.9 | 60*
Cc1ccc(NC(=O)NC(=O)N(C(C)C)S(C)(=O)=O)nc1 | -3 | 77* | 1.1 | -180 | -2 | 1.1 | -16
ClCc1nnc(-c2cc3c(s2)CCCC3)o1 | -4 | 98* | 1.2 | -12 | 2 | 1.2 | 7
SMILES | WT yeast gro inh | Lmaj promast | PMI activator | m-calpain inh | Rad51 HR inh | PMI act satM6P | L major 1uM
O=C(CN1CCc2ccccc21)NC(=O)NC1CCCCC1 | . | . | . | -10 | -6 | . | .
CCOc1ccc(S(=O)(=O)NC(C)(C)C)cc1-c1nc2c(C(C)(C)C)nn(C)c2c(=O)[nH]1 | 10 | 71* | 0.9 | -4 | -4 | 0.9 | 4
Cc1ccc(-c2nc(CN(C)Cc3cccc4cnccc34)c(C)o2)s1 | 19 | 11 | 0.8 | 6 | 9 | 0.8 | .
Cn1nc(-c2ccc(Cl)cc2)nc2c(=O)n(C)c(=O)nc1-2 | -12 | 50* | 0.8 | 55* | -4 | 0.9 | 81*
COc1ccc(N(CC(=O)N2CCN(Cc3ccc4c(c3)OCO4)CC2)S(=O)(=O)c2ccc(F)cc2)cc1 | . | . | . | -15 | -8 | . | .
CCSCc1nnc(SCC(=O)Nc2nc(C)cs2)n1C | 6 | -3 | 1 | 4 | -55 | 1 | .
CN1CCN(NC(=O)c2cccc(C(F)(F)F)c2)CC1 | . | . | . | 6 | . | . | .
Cc1cc2c(c(/C=C/C(=O)c3ccccc3)c1)OC1(C=C2)Oc2ccccc2C(=O)N1C (stereo not drawn) | 0 | 98* | 0.9 | -90 | 1 | 1 | 25
Cc1c(NC(=O)OC(C)C)sc(=S)n1C | -7 | 97* | 1 | -4 | . | 1.1 | 10
CC(C)(C)c1ccc(CS(=O)CC(O)CO)cc1 (stereo not drawn) | -10 | -8 | 1 | -11 | . | 1 | .
Nc1nonc1C(=O)N/N=C/c1cccc([N+](=O)[O-])c1 | -9 | 54* | 0.9 | 5 | 1 | 0.9 | 1
O=[N+]([O-])c1cc(Cl)cc(C2=NCCN2)c1 | 20 | 52* | 0.9 | -26 | 2 | 1 | -15
CSCCC(NC(=O)COc1cccc2ccccc12)C(=O)O (stereo not drawn) | . | . | . | 4 | -17 | . | .
OC(COCC1COc2ccccc2O1)CN1CCN(c2ccccc2F)CC1 (stereo not drawn) | 5 | 65* | 1 | -7 | -3 | 1 | -10
CCC(C)NC(=S)N1CCN(C)CC1 (stereo not drawn) | 4 | 2 | 1 | -2 | -30 | 1 | .
O=C(COc1ccccc1[N+](=O)[O-])N1CCC(Cc2ccccc2)CC1 | 14 | 8 | 1.1 | 12 | -18 | 1 | .
COc1ccc(N2CCN(S(=O)(=O)c3cnc[nH]3)CC2)cc1 | . | . | . | 11 | 3 | . | .
O=C(CN1C(=O)CSc2ccccc21)N/N=C/c1ccco1 | . | . | . | -26 | 5 | . | .
Cc1ccc(/C=[N+](\[O-])c2ccc(N(C)C)cc2)c2nsnc12 | 77* | 32 | 0.3 | -20 | . | 0.3 | .
O=[N+]([O-])c1ccccc1C1Nc2cccc3cccc(c23)N1 | -10 | 97* | 0.9 | -10 | -2 | 1 | -9
